Assays:
[1] = test system: BT-549; assay: Growth inhibition of human BT549 cells at 10 uM after 48 hrs by SRB assay relative to control; format: functional; settings: BT-549, 48 h, read-out: GI
How it was run: (§1)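 Screened at the National Cancer Institute by the standard NCI protocol using the sulforhodamine B assay, which measures cellular protein. Single dose of 10 µM. Result is percent growth inhibition; values above 100% mean cell number fell below the initial population. Values are the average of duplicates.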

[2] = test system: OVCAR-4; assay: Growth inhibition of human OVCAR4 cells at 10 uM after 48 hrs by SRB assay relative to control; format: functional; settings: OVCAR-4, 48 h, read-out: GI; how it was run: as §1
[3] = test system: MDA-MB-435; assay: Growth inhibition of human MDA-MB-435 cells at 10 uM after 48 hrs by SRB assay relative to control; format: functional; settings: MDA-MB-435, 48 h, read-out: GI; how it was run: as §1
[4] = test system: CCRF-CEM; assay: Growth inhibition of human CCRF-CEM cells at 10 uM after 48 hrs by SRB assay relative to control; format: functional; settings: read-out: GI; how it was run: as §1
[5] = test system: HT-29; assay: Growth inhibition of human HT-29 cells at 10 uM after 48 hrs by SRB assay relative to control; format: functional; settings: HT-29, 48 h, read-out: GI; how it was run: as §1
[6] = test system: NCI-H23; assay: Growth inhibition of human NCI-H23 cells at 10 uM after 48 hrs by SRB assay relative to control; format: functional; settings: NCI-H23, 48 h, read-out: GI; how it was run: as §1
[7] = test system: NCI-H522; assay: Growth inhibition of human NCI-H522 cells at 10 uM after 48 hrs by SRB assay relative to control; format: functional; settings: NCI-H522, 48 h, read-out: GI; how it was run: as §1
[8] = test system: A549; assay: Growth inhibition of human A549 cells at 10 uM after 48 hrs by SRB assay relative to control; format: functional; settings: A549, 48 h, read-out: GI; how it was run: as §1
[9] = Cytotoxicity against human IOSE-80PC cells after 48 hrs by MTT assay; format: cell-based
How it was run: (§2)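 Normal human lung epithelial L132 and ovarian epithelial IOSE-80PC cells were tested by MTT viability assay, and IC50 was determined.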

[10] = test system: SF-295; assay: Growth inhibition of human SF295 cells at 10 uM after 48 hrs by SRB assay relative to control; format: functional; settings: SF-295, 48 h, read-out: GI; how it was run: as §1
[11] = test system: U-251; assay: Growth inhibition of human U251 cells at 10 uM after 48 hrs by SRB assay relative to control; format: functional; settings: U-251, 48 h, read-out: GI
How it was run: (§3)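 NCI screen against its human cancer cell line panel by the standard NCI protocol, SRB protein stain. Single dose of 10 μM. Percent growth inhibition versus control; values above 100% mean the cell population fell below the starting number. Each value is the mean of duplicates.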

[12] = test system: NCI-H322M; assay: Growth inhibition of human NCI-H322M cells at 10 uM after 48 hrs by SRB assay relative to control; format: functional; settings: read-out: GI; how it was run: as §1
[13] = test system: L132; assay: Cytotoxicity against human L-132 cells after 48 hrs by MTT assay; format: cell-based; settings: L132, 48 h; how it was run: as §2
[14] = test system: HCC 2998; assay: Growth inhibition of human HCC2998 cells at 10 uM after 48 hrs by SRB assay relative to control; format: functional; settings: HCC 2998, 48 h, read-out: GI; how it was run: as §1
[15] = test system: SK-MEL-5; assay: Growth inhibition of human SK-MEL-5 cells at 10 uM after 48 hrs by SRB assay relative to control; format: functional; settings: SK-MEL-5, 48 h, read-out: GI; how it was run: as §1
[16] = test system: NCI-H226; assay: Growth inhibition of human NCI-H226 cells at 10 uM after 48 hrs by SRB assay relative to control; format: functional; settings: NCI-H226, 48 h, read-out: GI; how it was run: as §1
[17] = test system: TK-10; assay: Growth inhibition of human TK10 cells at 10 uM after 48 hrs by SRB assay relative to control; format: functional; settings: TK-10, 48 h, read-out: GI; how it was run: as §3
[18] = test system: UACC-62; assay: Growth inhibition of human UACC62 cells at 10 uM after 48 hrs by SRB assay relative to control; format: functional; settings: UACC-62, 48 h, read-out: GI; how it was run: as §3
[19] = test system: OVCAR-3; assay: Growth inhibition of human OVCAR3 cells at 10 uM after 48 hrs by SRB assay relative to control; format: functional; settings: OVCAR-3, 48 h, read-out: GI; how it was run: as §1
[20] = test system: NCI-H460; assay: Growth inhibition of human NCI-H460 cells at 10 uM after 48 hrs by SRB assay relative to control; format: functional; settings: NCI-H460, 48 h, read-out: GI; how it was run: as §1
[21] = test system: SR; assay: Growth inhibition of human SR cells at 10 uM after 48 hrs by SRB assay relative to control; format: functional; settings: read-out: GI; how it was run: as §3
[22] = test system: COLO 205; assay: Growth inhibition of human COLO205 cells at 10 uM after 48 hrs by SRB assay relative to control; format: functional; settings: COLO 205, 48 h, read-out: GI; how it was run: as §1

Row | Compound | inhibition of growth at 10 µM [1] | inhibition of growth at 10 µM [2] | inhibition of growth at 10 µM [3] | inhibition of growth at 10 µM [4] | inhibition of growth at 10 µM [5] | inhibition of growth at 10 µM [6] | inhibition of growth at 10 µM [7] | inhibition of growth at 10 µM [8] | inhibition of growth at 10 µM [10] | inhibition of growth at 10 µM [11] | inhibition of growth at 10 µM [12] | inhibition of growth at 10 µM [14] | inhibition of growth at 10 µM [15] | inhibition of growth at 10 µM [16] | inhibition of growth at 10 µM [17] | inhibition of growth at 10 µM [18] | inhibition of growth at 10 µM [19] | inhibition of growth at 10 µM [20] | inhibition of growth at 10 µM [21] | inhibition of growth at 10 µM [22] | also measured
1 | COc1ccccc1C(=O)Nc1cccc(-c2cc(=O)c3c(OC)c(OC)c(OC)cc3o2)c1 | 54.1% | 41% | 56.5% | 84% | 75.4% | 37.6% | 55.7% | 51.8% | 40.8% | 61% | 56.4% | 32.2% | 75% | 41.6% | 46.6% | 56.9% | 48.6% | – | – | – | IC50 [9]: > 100 µM; IC50 [13]: > 100 µM
2 | COc1ccc(NC(=O)c2cccc(-c3cc(=O)c4c(OC)c(OC)c(OC)cc4o3)c2)cc1 | 53.1% | 15.3% | 23.8% | 50.7% | 32.9% | 28.7% | 39% | 22.4% | 33.6% | 13.9% | 24.5% | 26.3% | 59.1% | 18.5% | 15.7% | 35.2% | 54.3% | 33.9% | 18.4% | 30.6% | –
3 | COc1ccccc1NC(=O)c1cccc(-c2cc(=O)c3c(OC)c(OC)c(OC)cc3o2)c1 | 44.9% | 19.4% | 22.4% | 48.3% | 38.6% | 34% | 56.5% | 31.1% | 38.2% | 11% | 18.9% | 13.6% | 58.4% | 37.2% | 10.4% | 46.5% | 47.5% | 41.1% | 32.4% | 14.8% | –
4 | COc1cccc(NC(=O)c2cccc(-c3cc(=O)c4c(OC)c(OC)c(OC)cc4o3)c2)c1 | 45.8% | 37.4% | 18.8% | 59.5% | 49.2% | 36.9% | 53.4% | 37.2% | 29.2% | 37.9% | 19.9% | 12.2% | 36.1% | 36.7% | 21.2% | 37.9% | 33.4% | 39.9% | 58.1% | 31.7% | –

Source: ChEMBL document CHEMBL4325889, “Natural products hybrids: 3,5,4'-Trimethoxystilbene-5,6,7-trimethoxyflavone chimeric analogs as potential cytotoxic agents against diverse human cancer cells” (Eur J Med Chem, 2019)
